Assays:
Enterococcus faecium [1] = experiment: Antibacterial activity against vancomycin-resistant Enterococcus faecium 987 after overnight incubation; conditions: Enterococcus faecium, 987; read-out: MIC
Staphylococcus aureus = experiment: Antibacterial activity against Staphylococcus aureus 6538P after overnight incubation; format: functional; conditions: Staphylococcus aureus, 6538P; read-out: MIC
How it was run: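 Strains were grown in Luria Broth. Overnight stationary-phase cultures were diluted 1:1000 into fresh medium with twofold compound dilutions, highest typically 128 µg/ml, in 96-well plates. Incubated overnight at 37 °C. MIC recorded as the […].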

Enterococcus faecium [2] = experiment: Antibacterial activity against vancomycin-resistant Enterococcus faecium 243 after overnight incubation; conditions: Enterococcus faecium, 243; read-out: MIC
Enterococcus faecium [3] = experiment: Antibacterial activity against vancomycin-resistant Enterococcus faecium 820 after overnight incubation; conditions: Enterococcus faecium, 820; read-out: MIC
Enterococcus faecium [4] = experiment: Antibacterial activity against vancomycin-resistant Enterococcus faecium 449 after overnight incubation; conditions: Enterococcus faecium, 449; read-out: MIC

## C=CCOc1ccc2ccccc2c1-c1c(OCC(=O)N[C@H](CCCCN)C(=O)N[C@H](CCCNC(=N)N)C(=O)N[C@@H](CC=C)C(=O)OCc2ccccc2)ccc2ccccc12.Cl.Cl
Enterococcus faecium [1]
  MIC: 31.3 µg/mL
Staphylococcus aureus
  MIC: 1.95 µg/mL
Enterococcus faecium [2]
  MIC: 31.3 µg/mL
Enterococcus faecium [3]
  MIC: 31.3 µg/mL
Enterococcus faecium [4]
  MIC: 31.3 µg/mL

## C=CCOc1ccc2ccccc2c1-c1c(OCC(=O)N[C@H](CCCNC(=N)N)C(=O)N[C@H](CCCNC(=N)N)C(=O)N[C@@H](CC=C)C(=O)OCc2ccccc2)ccc2ccccc12.Cl.Cl
Enterococcus faecium [1]
  MIC: > 125 µg/mL
Staphylococcus aureus
  MIC: 31.3 µg/mL
Enterococcus faecium [2]
  MIC: > 125 µg/mL
Enterococcus faecium [3]
  MIC: 125 µg/mL
Enterococcus faecium [4]
  MIC: 125 µg/mL

## C=CCOc1ccc2ccccc2c1-c1c(OCC(=O)N[C@H](CCCCN)C(=O)N[C@H](CCCCN)C(=O)N[C@@H](CC=C)C(=O)OCc2ccccc2)ccc2ccccc12.Cl.Cl
Enterococcus faecium [1]
  MIC: 125 µg/mL
Staphylococcus aureus
  MIC: 3.9 µg/mL
Enterococcus faecium [2]
  MIC: 125 µg/mL
Enterococcus faecium [3]
  MIC: 62.5 µg/mL
Enterococcus faecium [4]
  MIC: 62.5 µg/mL

## C=CCOc1ccc2ccccc2c1-c1c(OCC(=O)NCC(=O)N[C@H](CCCNC(=N)N)C(=O)N[C@@H](CC=C)C(=O)OCc2ccccc2)ccc2ccccc12.Cl
Enterococcus faecium [1]
  MIC: > 125 µg/mL
Staphylococcus aureus
  MIC: 15.6 µg/mL
Enterococcus faecium [2]
  MIC: > 125 µg/mL
Enterococcus faecium [3]
  MIC: 125 µg/mL
Enterococcus faecium [4]
  MIC: 125 µg/mL

## C=CCOc1ccc2ccccc2c1-c1c(OCC(=O)N[C@H](C)C(=O)N[C@H](CCCNC(=N)N)C(=O)N[C@@H](CC=C)C(=O)OCc2ccccc2)ccc2ccccc12.Cl
Enterococcus faecium [1]
  MIC: 62.5 µg/mL
Staphylococcus aureus
  MIC: 5.2 µg/mL
Enterococcus faecium [2]
  MIC: 62.5 µg/mL
Enterococcus faecium [3]
  MIC: 62.5 µg/mL
Enterococcus faecium [4]
  MIC: 62.5 µg/mL

## C=CCOc1ccc2ccccc2c1-c1c(OCC(=O)N[C@H](CC=C)C(=O)N[C@H](CCCNC(=N)N)C(=O)N[C@@H](CC=C)C(=O)OCc2ccccc2)ccc2ccccc12.Cl
Enterococcus faecium [1]
  MIC: 125 µg/mL
Staphylococcus aureus
  MIC: 15.6 µg/mL
Enterococcus faecium [2]
  MIC: 125 µg/mL
Enterococcus faecium [3]
  MIC: 62.5 µg/mL
Enterococcus faecium [4]
  MIC: 125 µg/mL

## C=CCOc1ccc2ccccc2c1-c1c(OCC(=O)N[C@H](CC(C)C)C(=O)N[C@H](CCCNC(=N)N)C(=O)N[C@@H](CC=C)C(=O)OCc2ccccc2)ccc2ccccc12.Cl
Enterococcus faecium [1]
  MIC: 62.5 µg/mL
Staphylococcus aureus
  MIC: 3.9 µg/mL
Enterococcus faecium [2]
  MIC: 62.5 µg/mL
Enterococcus faecium [3]
  MIC: 31.3 µg/mL
Enterococcus faecium [4]
  MIC: 31.3 µg/mL

## C=CCOc1ccc2ccccc2c1-c1c(OCC(=O)N[C@H](Cc2ccccc2)C(=O)N[C@H](CCCNC(=N)N)C(=O)N[C@@H](CC=C)C(=O)OCc2ccccc2)ccc2ccccc12.Cl
Enterococcus faecium [1]
  MIC: > 125 µg/mL
Staphylococcus aureus
  MIC: 26.1 µg/mL
Enterococcus faecium [2]
  MIC: > 125 µg/mL
Enterococcus faecium [3]
  MIC: 31.3 µg/mL
Enterococcus faecium [4]
  MIC: 62.5 µg/mL

## C=CCOc1ccc2ccccc2c1-c1c(OCC(=O)N[C@H](CCCC)C(=O)N[C@H](CCCNC(=N)N)C(=O)N[C@@H](CC=C)C(=O)OCc2ccccc2)ccc2ccccc12.Cl
Enterococcus faecium [1]
  MIC: 125 µg/mL
Staphylococcus aureus
  MIC: 52.1 µg/mL
Enterococcus faecium [2]
  MIC: 125 µg/mL
Enterococcus faecium [3]
  MIC: 62.5 µg/mL
Enterococcus faecium [4]
  MIC: 83 µg/mL

## C=CCOc1ccc2ccccc2c1-c1c(OCC(=O)N[C@H](CCCCN)C(=O)N[C@H](CCCNC(=N)N)C(=O)N[C@H](CC=C)C(=O)OCc2ccccc2)ccc2ccccc12.Cl.Cl
Enterococcus faecium [1]
  MIC: 125 µg/mL
Staphylococcus aureus
  MIC: 15.6 µg/mL
Enterococcus faecium [2]
  MIC: 125 µg/mL
Enterococcus faecium [3]
  MIC: 62.5 µg/mL
Enterococcus faecium [4]
  MIC: 104 µg/mL

## C=CCOc1ccc2ccccc2c1-c1c(OCC(=O)N[C@H](CCCCN)C(=O)N[C@H](CCCNC(=N)N)C(=O)N[C@@H](CC(C)C)C(=O)OCc2ccccc2)ccc2ccccc12.Cl.Cl
Enterococcus faecium [1]
  MIC: 31.3 µg/mL
Staphylococcus aureus
  MIC: 1.95 µg/mL
Enterococcus faecium [2]
  MIC: 31.3 µg/mL
Enterococcus faecium [3]
  MIC: 31.3 µg/mL
Enterococcus faecium [4]
  MIC: 31.3 µg/mL

## C=CCOc1ccc2ccccc2c1-c1c(OCC(=O)N[C@H](CC(C)C)C(=O)N[C@H](CCCNC(=N)N)C(=O)N[C@@H](C)C(=O)OCc2ccccc2)ccc2ccccc12.Cl
Enterococcus faecium [1]
  MIC: 62.5 µg/mL
Staphylococcus aureus
  MIC: 5.2 µg/mL
Enterococcus faecium [2]
  MIC: 62.5 µg/mL
Enterococcus faecium [3]
  MIC: 62.5 µg/mL
Enterococcus faecium [4]
  MIC: 62.5 µg/mL

## C=CCOc1ccc2ccccc2c1-c1c(OCC(=O)N[C@H](CCCCN)C(=O)N[C@H](CCCNC(=N)N)C(=O)N[C@@H](C)C(=O)OCc2ccccc2)ccc2ccccc12.Cl.Cl
Enterococcus faecium [1]
  MIC: 125 µg/mL
Staphylococcus aureus
  MIC: 7.8 µg/mL
Enterococcus faecium [2]
  MIC: 125 µg/mL
Enterococcus faecium [3]
  MIC: 125 µg/mL
Enterococcus faecium [4]
  MIC: 125 µg/mL

## C=CCOc1ccc2ccccc2c1-c1c(OCC(=O)N[C@H](CCCCN)C(=O)N[C@H](CCCNC(=N)N)C(=O)NCC(=O)OCc2ccccc2)ccc2ccccc12.Cl.Cl
Enterococcus faecium [1]
  MIC: 125 µg/mL
Staphylococcus aureus
  MIC: 3.9 µg/mL
Enterococcus faecium [2]
  MIC: 125 µg/mL
Enterococcus faecium [3]
  MIC: 125 µg/mL
Enterococcus faecium [4]
  MIC: 62.5 µg/mL

## CC(C)CCOc1ccc2ccccc2c1-c1c(OCC(=O)N[C@H](CCCCN)C(=O)N[C@H](CCN)C(=O)N[C@@H](CC(C)C)C(=O)OCc2ccccc2)ccc2ccccc12.Cl.Cl
Enterococcus faecium [1]
  MIC: 31.3 µg/mL
Staphylococcus aureus
  MIC: 1.95 µg/mL
Enterococcus faecium [2]
  MIC: 31.3 µg/mL
Enterococcus faecium [3]
  MIC: 15.6 µg/mL
Enterococcus faecium [4]
  MIC: 15.6 µg/mL

Source: ChEMBL document CHEMBL1156988, “Synthesis and antibacterial studies of binaphthyl-based tripeptoids. Part 1” (2010)
